Laboratory results from ChEMBL document CHEMBL4665773, “Structure activity relationship exploration of 5-hydroxy-2-(3-phenylpropyl)chromones as a unique 5-HT receptor antagonist scaffold” (Bioorg Med Chem Lett, 2020).

Legend:
[1] = molecular target: T1, 5-hydroxytryptamine receptor 2C (Homo sapiens) (UniProt P28335); experiment: Antagonist activity at 5HT2C receptor (unknown origin) 10 uM by radioligand binding assay relative to control
T1 sequence (whole entry): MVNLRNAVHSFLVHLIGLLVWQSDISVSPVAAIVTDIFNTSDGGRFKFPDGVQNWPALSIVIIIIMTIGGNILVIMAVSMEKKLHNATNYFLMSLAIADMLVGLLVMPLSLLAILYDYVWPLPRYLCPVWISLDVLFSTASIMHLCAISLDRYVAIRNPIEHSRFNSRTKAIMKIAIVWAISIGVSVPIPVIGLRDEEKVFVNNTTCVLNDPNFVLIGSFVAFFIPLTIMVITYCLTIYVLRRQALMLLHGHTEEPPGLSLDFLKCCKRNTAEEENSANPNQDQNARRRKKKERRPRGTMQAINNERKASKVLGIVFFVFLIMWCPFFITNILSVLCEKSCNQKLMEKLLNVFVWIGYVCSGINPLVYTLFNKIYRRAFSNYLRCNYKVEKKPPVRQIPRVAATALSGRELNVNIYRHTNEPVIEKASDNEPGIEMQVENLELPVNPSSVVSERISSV

[2] = molecular target: 5-hydroxytryptamine receptor 2A (Homo sapiens) (UniProt P28223); experiment: Antagonist activity at 5HT2A receptor (unknown origin) at 10 uM by radioligand binding assay relative to control
[3] = molecular target: T2, 5-hydroxytryptamine receptor 2B (Homo sapiens, UniProt P41595); experiment: Antagonist activity at 5HT2B receptor (unknown origin) at 10 uM by radioligand binding assay relative to control
[4] = molecular target: T2, 5-hydroxytryptamine receptor 2B; experiment: Antagonist activity at 5HT2B receptor (unknown origin) by radioligand binding assay
[5] = molecular target: T3, 5-hydroxytryptamine receptor 2C (Homo sapiens, UniProt P28335); experiment: Antagonist activity at 5HT2C receptor (unknown origin) by radioligand binding assay
T3 sequence (P28335 whole entry): T1 sequence (whole entry)

[6] = molecular target: T2, 5-hydroxytryptamine receptor 2B; experiment: Antagonist activity at 5-HT2B receptor (unknown origin) assessed as inhibition of 5HT-indued response by calcium mobilization assay; type: functional
In short: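 Antagonist mode of the 5-HT2B calcium mobilization assay: 5-HT at 1.6 nM was challenged with various concentrations of test compound. Inhibition is expressed as pIC50.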

[7] = molecular target: T2, 5-hydroxytryptamine receptor 2B; experiment: Agonist activity at 5-HT2B receptor (unknown origin) by calcium mobilization assay; type: functional
[8] = molecular target: T2, 5-hydroxytryptamine receptor 2B; experiment: Agonist activity at 5-HT2B receptor (unknown origin) assessed as maximal response at 10 uM by calcium mobilization assay relative to 3 nM 5-HT; type: functional
In short: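 Calcium mobilization read-out of agonism at 5-HT2B, with 5-HT as the reference agonist. Potency is expressed as pEC50. Maximal response to test compound at 10 μM is expressed relative to the maximal response to 5-HT at 3.0 nM.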

T2 sequence (P41595 whole entry): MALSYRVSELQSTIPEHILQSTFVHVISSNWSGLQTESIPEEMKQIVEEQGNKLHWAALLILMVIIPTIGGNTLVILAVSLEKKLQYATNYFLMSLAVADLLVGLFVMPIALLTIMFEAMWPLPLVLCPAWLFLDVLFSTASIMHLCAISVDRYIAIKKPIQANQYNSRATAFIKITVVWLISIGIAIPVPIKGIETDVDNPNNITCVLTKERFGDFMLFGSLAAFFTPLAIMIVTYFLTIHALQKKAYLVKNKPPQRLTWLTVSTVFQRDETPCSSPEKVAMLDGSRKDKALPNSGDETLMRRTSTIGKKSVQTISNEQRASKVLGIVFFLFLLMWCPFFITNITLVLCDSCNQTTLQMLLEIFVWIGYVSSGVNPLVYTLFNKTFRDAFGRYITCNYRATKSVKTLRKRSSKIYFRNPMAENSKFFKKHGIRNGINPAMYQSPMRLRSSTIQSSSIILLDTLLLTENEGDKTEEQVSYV
Chain of 5-hydroxytryptamine receptor 2A (Homo sapiens) (P28223 whole entry): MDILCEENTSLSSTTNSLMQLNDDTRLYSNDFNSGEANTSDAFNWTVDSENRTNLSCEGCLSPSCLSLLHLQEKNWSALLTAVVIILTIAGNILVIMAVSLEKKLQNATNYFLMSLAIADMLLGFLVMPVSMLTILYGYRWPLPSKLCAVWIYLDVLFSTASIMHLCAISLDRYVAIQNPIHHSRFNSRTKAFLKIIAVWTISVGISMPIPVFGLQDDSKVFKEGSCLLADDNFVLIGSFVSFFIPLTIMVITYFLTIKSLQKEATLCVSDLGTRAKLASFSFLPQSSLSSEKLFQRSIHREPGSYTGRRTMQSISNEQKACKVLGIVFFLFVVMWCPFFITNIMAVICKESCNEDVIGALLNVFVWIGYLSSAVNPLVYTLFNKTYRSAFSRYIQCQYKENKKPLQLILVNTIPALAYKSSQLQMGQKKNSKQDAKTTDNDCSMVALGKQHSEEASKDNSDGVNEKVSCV

SMILES	inhibition [1]	inhibition [2]	inhibition ([3]; filed as antagonist)	Ki [4]	inhibition ([1]; filed as antagonist)	Ki [5]	inhibition [3]	IC50 [6]	EC50 [7]	Rmax [8]
O=c1cc(CCCc2ccc(F)cc2)oc2cccc(O)c12	33.9%	14.2%	49.2%	–	–	–	–	–	–	–
O=c1cc(CCCc2ccc(Cl)cc2)oc2cccc(O)c12	35.8%	9.3%	50.4%	2510 nM	–	–	–	–	–	–
Cc1cccc(CCCc2cc(=O)c3c(O)cccc3o2)c1	–	14.4%	57.7%	2000 nM	59.4%	3160 nM	–	–	–	–
O=c1cc(CCCc2ccc(OC(F)(F)F)cc2)oc2cccc(O)c12	32.6%	-5%	–	–	–	–	35.3%	–	–	–
N#Cc1cccc(CCCc2cc(=O)c3c(O)cccc3o2)c1	15.5%	7.2%	91.1%	79.4 nM	–	–	–	6310 nM	501 nM	12%
Cc1ccc(CCCc2cc(=O)c3c(O)cccc3o2)cc1	–	17.2%	50%	1580 nM	51.2%	3160 nM	–	–	–	–
COc1cccc(CCCc2cc(=O)c3c(O)cccc3o2)c1	–	9.8%	69.3%	–	67.4%	–	–	–	–	–
COc1ccc(CCCc2cc(=O)c3c(O)cccc3o2)cc1	–	-1.6%	75.3%	–	87.9%	–	–	–	–	–

Other lines, results leading:

inhibition [1]	inhibition [2]	inhibition ([3]; filed as antagonist)	Ki [4]	inhibition ([1]; filed as antagonist)	Ki [5]	inhibition [3]	IC50 [6]	EC50 [7]	Rmax [8]	SMILES
36%	19.5%	50%	2510 nM	–	–	–	–	–	–	O=c1cc(CCCc2ccc(C(F)(F)F)cc2)oc2cccc(O)c12
–	8.4%	52.7%	2510 nM	44.4%	–	–	–	–	–	O=c1cc(CCCc2cccc(F)c2)oc2cccc(O)c12
–	8.7%	65.8%	1000 nM	43.5%	–	–	–	–	–	O=c1cc(CCCc2cccc(C(F)(F)F)c2)oc2cccc(O)c12
–	13.9%	61.7%	2000 nM	44.8%	–	–	–	–	–	O=c1cc(CCCc2cccc(Cl)c2)oc2cccc(O)c12
